Screening results as filed in PubChem BioAssay.
ABHD5-PLIN5 inh – blocks binding of human ABHD5 to perilipin-5; Q00G26+Q8WTS1; Split G. princeps luciferase complementation, luminescence, 4 h; inhibition, % at 4 µM; 360,000 tested, 0.78% active; AID 602281;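 active means inhibition above the mean inhibition across every tested compound plus 3 SD, cut at about 22% in these data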;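 further: 0% = DMSO only wells and the 100% control is not disclosed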
Beta2AR agonist – human beta-2 adrenergic receptor agonism by FAP; AID 504454; 340,000 tested, 0.43% active; response, % (no concentration beside the values); Am2.2-beta2AR cells, FAP receptor internalization, flow cytometry;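 active means response above a set limit, near 3 SD of response in nonfluorescent compounds, cut at about 42% in these data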
Target sequence (P07550 whole entry, looked up): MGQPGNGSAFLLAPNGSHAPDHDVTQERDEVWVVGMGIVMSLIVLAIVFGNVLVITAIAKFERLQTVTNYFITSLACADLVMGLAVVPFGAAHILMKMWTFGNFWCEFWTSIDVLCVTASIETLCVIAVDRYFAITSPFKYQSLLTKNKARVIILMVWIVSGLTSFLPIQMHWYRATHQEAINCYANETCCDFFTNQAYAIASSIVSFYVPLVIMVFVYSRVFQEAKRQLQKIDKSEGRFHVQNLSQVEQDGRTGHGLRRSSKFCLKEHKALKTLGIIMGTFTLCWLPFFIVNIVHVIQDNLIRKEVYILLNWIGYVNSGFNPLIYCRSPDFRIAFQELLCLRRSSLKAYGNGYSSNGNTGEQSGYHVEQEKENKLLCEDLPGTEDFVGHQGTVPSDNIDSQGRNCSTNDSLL
NadD inh – blocks S. aureus nicotinate mononucleotide adenylyltransferase | purified NadD enzyme, colorimetric absorbance read-out | inhibition, % at 20 µM | 360,000 tested, 0.78% active; in the data active means inhibition above about 26%
SENP1 FRET inh – blocks the human SENP1 SUMO protease catalytic domain; recombinant SENP1 catalytic domain, CyPet-SUMO1-YPet FRET cleavage; inhibition, % at 10 µM; 360,000 tested, 0.21% active; AID 624204;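 active means inhibition at least 30% at 10 µM, raw YFP signal under a set limit, fluorescence ratio 0.5 to 1.5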;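 further: 0% = enzyme with DMSO and 100% = no enzyme wells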
Target sequence (Q9P0U3 419-644 limits assumed): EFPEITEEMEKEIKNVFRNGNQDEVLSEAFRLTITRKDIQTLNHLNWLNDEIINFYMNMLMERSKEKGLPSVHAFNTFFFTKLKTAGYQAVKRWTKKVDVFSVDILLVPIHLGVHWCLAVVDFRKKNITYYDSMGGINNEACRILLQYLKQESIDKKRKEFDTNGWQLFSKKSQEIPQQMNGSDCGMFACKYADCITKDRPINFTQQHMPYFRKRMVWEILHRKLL
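Material: hSENP1 catalytic domain, recombinant; medium: Tris pH 8 with BME, BSA, NP40 and catalase; compound: single concentration of 10 µM compound, 0.5% DMSO final; technique: FRET read of cyan and yellow fluorescence; timing: 50 min enzyme reaction, room temperature, light-protected; reagent: SFCypet-SUMO1-SFYpet substrate at 25 nM; control set: no-enzyme low, enzyme-DMSO high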
GRK2 inh – inhibitors of human GRK2 displacing RNA aptamer; P25098; bead flow cytometry, FAM-aptamer displacement from GRK2; inhibition of aptamer binding, % at 10 µM; 330,000 tested, 0.59% active; AID 488847;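 active means inhibition of aptamer binding above 40%, roughly 3 SD of noise, on plates passing a quality check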;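 further: median bead fluorescence of bound FAM aptamer so fluorescent compounds give negative values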
ABHD5-PLIN5 conf – confirmation of human ABHD5-PLIN5 interaction inhibitors | shares compounds with ABHD5-PLIN5 inh | biochemical ABHD5-PLIN5 interaction, luminescence | inhibition, % at 4 µM | 2,200 tested, 67% active; in the data active means inhibition above about 23%;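 further: 0% = DMSO vehicle wells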
HNF4 split-luc – HNF4 split-luciferase signal hit, counter-screen. shares compounds with ABHD5-PLIN5 inh. HNF4 dimerization, luminescence, biochemical. inhibition, % at 4 µM. 2,200 tested, 77% active. AID 651674;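 active means mean inhibition across replicate wells exceeding the computed hit threshold, cut at about 13% in these data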;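 further: light from luciferase halves that rejoin when HNF4 fusion proteins dimerize; 0% = DMSO only wells and the 100% control is not given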
Numbers without * were called inactive; · = not tested or not shown; ! = a repeat was not active. Sampled rows, rich in hits. Any-hit rate of the full collection: about 2.5%.

SMILES	ABHD5-PLIN5 inh	Beta2AR agonist	NadD inh	SENP1 FRET inh	GRK2 inh	ABHD5-PLIN5 conf	HNF4 split-luc
C=C(C)COc1cc2oc(=O)c(CC(=O)N3C[C@H]4C[C@@H](C3)c3cccc(=O)n3C4)c(C)c2cc1Cl	-4	-24	16	-82	1	·	·
COc1ccc(C(=O)c2ccc([N+](=O)[O-])cc2)c(OC)c1OC	-6	-3	-7	1	·	·	·
Cc1ccc(S/C=C\C(=O)c2ccccc2)cc1	31*	25	-4	1	3	48*	33*
CC(C(=O)OCC(=O)c1c(N)n(C)c(=O)n(C)c1=O)N1C(=O)c2ccccc2C1=O (stereo not drawn)	0	-1	-6	0	1	·	·
COc1cc(/C=C/c2ccc3cccc([N+](=O)[O-])c3n2)ccc1OCC(=O)O	-1	2	11	15	0	·	·
COc1ccc(NC(=O)c2cc(NC(=O)C3CCCCC3C(=O)O)ccc2N2CCOCC2)cc1 (stereo not drawn)	24*	6	7	-1	0	5	2
CCn1c(/C=C/c2ccc(O)c(O)c2)nc2ccccc2c1=O	7	-5	10	-4	0	·	·
Cc1nc2sccn2c(=O)c1S(=O)(=O)Nc1ccc(N2CCN(S(C)(=O)=O)CC2)cc1	-14	8	8	3	0	·	·
O=C(O)c1ccccc1Sc1c([N+](=O)[O-])cc(C(F)(F)F)cc1[N+](=O)[O-]	27*	-5	1	-1	4	47*	30*
CCCS(=O)(=O)c1ncc(Cl)c(C(=O)Nc2ccc(S(=O)(=O)Nc3ncccn3)cc2)n1	33*	-4	-1	1	0	71*	86*
CC1C/C(=C\c2cccnc2)C(=O)/C(=C/c2cccnc2)C1 (stereo not drawn)	91*	13	-4	-1	0	100*	93*
Cc1ccc(C(=O)C2C(=O)c3ccccc3C2=O)cc1	-16	-11	-3	5	0	·	·
COc1ccc(/C=C\C(=O)CC(O)(c2ccccc2)C(F)(F)F)cc1 (stereo not drawn)	53*	10	-7	3	0	79*	55*
Cc1cc(C)c(C(CC(=O)c2cccs2)C(C#N)C#N)c(C)c1 (stereo not drawn)	24*	7	-6	-2	6	64*	41*
NC(=O)c1cccc2ccccc12	0	-2	0	3	0	·	·
O=C(COC(=O)c1ccc(O)cc1O)Nc1cccc2ccccc12	1	5	-7	3	1	·	·
CCn1c(Cl)c(C=O)s/c1=N\S(=O)(=O)c1ccccc1	48*	115*	-2	4	2	71*	105*
Cn1c(NCc2ccccc2Cl)nc2ccccc21	3	-7	-6	1	6	·	·
Cc1cc2nc(/C=C/c3cccnc3)[nH]c2cc1C	-1	13	-1	-10	2	·	·
O=c1ccc2ccccc2c2ccccc12	87*	·	-5	-7	·	97*	104*
CCOc1ccc(/C=C/C(=O)c2ccc(-c3ccccc3)cc2)cc1	5	5	2	-39	0	·	·
C=CCN(CC=C)S(=O)(=O)c1ccc(NC(=S)NC(=O)/C=C/c2ccc(C)cc2)cc1	3	2	-4	2	2	·	·
COc1ccc(/C=C/C(=O)c2ccc(Cl)s2)cc1O	42*	-8	-5	-10	11	54*	43*
Cc1ccc(S(=O)(=O)c2c(N)n(Cc3ccco3)c3nc4ccccc4nc23)cc1C	28*	-7	47*	-27	0	52*	48*
C#CCOCCOCCOCCNc1nc(N2CCN(C(=O)CCCCCCCCCCNC(=O)[C@@H](CCSC)n3cc(CCO)nn3)CC2)nc(N2CCN(C(=O)CCCCCCCCCCNC(=O)[C@@H]([C@H](C)O)n3cc(C)nn3)CC2)n1	53*	9	9	2	1	8	-17
SMILES	ABHD5-PLIN5 inh	Beta2AR agonist	NadD inh	SENP1 FRET inh	GRK2 inh	ABHD5-PLIN5 conf	HNF4 split-luc
CCOC(=O)C1=C(C)N=c2s/c(=C\c3ccc(OC(C)=O)cc3)c(=O)n2C1/C=C/c1ccccc1 (stereo not drawn)	-4	-157	30	-13	5	·	·
O=S(=O)(Nc1ccc(-c2cn3ccccc3n2)cc1)c1ccccc1	5	-8	-7	1	0	·	·
O=C(/C=C/c1ccc(Br)cc1)c1ccc(NC(=O)c2ccco2)cc1	29*	-9	8	0	0	61*	46*
CN(C)c1nc(NCc2ccccc2)nc(SCC(=O)Nc2ccc(Cl)c(Cl)c2)n1	-1	0	10	3	0	·	·
COc1ccc(-n2sc3ccccc3c2=O)cc1	76*	·	-4	2	·	81*	120*
O=[N+]([O-])c1ccc(Sc2ccncn2)c([N+](=O)[O-])c1	29*	·	-6	0	·	41*	41*
CCN(CC)S(=O)(=O)c1ccc(C)c(NC(=O)Cc2ccc(S(=O)(=O)N3CCOCC3)s2)c1	23*	-5	1	1	2	-1	0
CC(=O)c1cccc(NC(=O)/C(=C/c2ccncc2)NC(=O)c2ccccc2)c1	-6	-1	7	-2	5	·	·
O=S(=O)(CC=CCS(=O)(=O)c1ccccc1)c1ccccc1	1	-8	-2	1	·	·	·
COc1cc(/C=C2\C(=N)N3N=C(C)SC3=NC2=O)cc(OC)c1OCCOc1ccccc1C	-3	19	3	-1	0	·	·
CC(Sc1ccsc1[N+](=O)[O-])C(=O)NCc1ccco1 (stereo not drawn)	28*	3	2	1	0	10	21*
